Biological target: T1, Stromelysin-2 (Homo sapiens, UniProt P09238)
Test: Inhibition of MMP10 (unknown origin) assessed as residual activity at 10 uM using (5-FAM/QX) FRET peptide as substrate by fluorescence assay relative to control
Details: not given
Procedure, shortened: (§1)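 Residual enzyme activity read at a single 10 μM inhibitor concentration, in duplicate. Fluorescence assay on cleavage of the QXL520/5-FAM FRET peptide. Buffer was 50 mM HEPES pH 7.5 with 10 mM CaCl₂, 0.01% Brij-35 and 0.1 mg/ml BSA. GM6001 served as control inhibitor. Same assay system as the IC50 determinations.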
Target sequence in this assay (P09238 99-476 limits assumed): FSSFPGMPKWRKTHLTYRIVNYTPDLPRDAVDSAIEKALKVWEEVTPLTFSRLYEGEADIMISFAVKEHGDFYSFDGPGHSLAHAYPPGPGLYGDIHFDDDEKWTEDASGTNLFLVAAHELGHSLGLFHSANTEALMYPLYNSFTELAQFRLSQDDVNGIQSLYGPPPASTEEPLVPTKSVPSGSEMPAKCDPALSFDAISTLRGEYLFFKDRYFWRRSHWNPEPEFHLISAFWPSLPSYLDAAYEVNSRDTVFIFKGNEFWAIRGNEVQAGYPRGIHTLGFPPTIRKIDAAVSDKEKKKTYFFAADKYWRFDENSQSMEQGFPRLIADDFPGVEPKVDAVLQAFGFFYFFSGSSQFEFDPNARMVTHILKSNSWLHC

Row | SMILES | Activity [%]
1 | COc1cc(CNC(=O)C#Cc2cn(Cc3ccc(C(=O)N[C@@H](CO)C(=O)O)cc3)c(=O)[nH]c2=O)ccc1F | 10.4
2 | COc1cc(CNC(=O)C#Cc2cn(Cc3ccc(C(=O)N[C@@H](C)C(=O)O)cc3)c(=O)[nH]c2=O)ccc1F | 28.5
3 | COC(=O)CNS(=O)(=O)c1ccc(Cn2cc(C#CC(=O)NCc3ccc(F)c(OC)c3)c(=O)[nH]c2=O)cc1 | 14.3
4 | COC(=O)[C@H](C)NC(=O)c1ccc(Cn2cc(C#CC(=O)NCc3ccc(F)c(OC)c3)c(=O)[nH]c2=O)cc1 | 15.5
5 | COC(=O)c1ccc(Cn2cc(C#CC(=O)NCc3ccc(F)c(OC)c3)c(=O)[nH]c2=O)cc1 | 18

Further lines, results first:

Row | Activity [%] | SMILES
6 | 47.9 | COc1cc(CNC(=O)C#Cc2cn(Cc3ccc(S(=O)(=O)N(C)C)cc3)c(=O)[nH]c2=O)ccc1F
7 | 26.6 | COc1cc(CNC(=O)C#Cc2cn(Cc3ccc(C(=O)N[C@H](C)C(=O)O)cc3)c(=O)[nH]c2=O)ccc1F

Biological target: T2, Collagenase 3 (Homo sapiens, UniProt P45452)
Test: Inhibition of C-terminal tagged human recombinant MMP13 catalytic domain expressed in Escherichia coli assessed as residual activity at 10 uM using (5-FAM/QX) FRET peptide as substrate by fluorescence assay relative to control
Details: not given
Procedure, shortened: as §1

Row | SMILES | Activity [%]
8 | COc1cc(CNC(=O)C#Cc2cn(Cc3ccc(C(=O)N[C@@H](CO)C(=O)O)cc3)c(=O)[nH]c2=O)ccc1F | 0.8
9 | COc1cc(CNC(=O)C#Cc2cn(Cc3ccc(C(=O)N[C@@H](C)C(=O)O)cc3)c(=O)[nH]c2=O)ccc1F | 0.8
10 | COC(=O)CNS(=O)(=O)c1ccc(Cn2cc(C#CC(=O)NCc3ccc(F)c(OC)c3)c(=O)[nH]c2=O)cc1 | 2.1
11 | COC(=O)[C@H](C)NC(=O)c1ccc(Cn2cc(C#CC(=O)NCc3ccc(F)c(OC)c3)c(=O)[nH]c2=O)cc1 | 2.5
12 | COC(=O)c1ccc(Cn2cc(C#CC(=O)NCc3ccc(F)c(OC)c3)c(=O)[nH]c2=O)cc1 | 4.6

The next lines start with the values.

Row | Activity [%] | SMILES
13 | 5.8 | COc1cc(CNC(=O)C#Cc2cn(Cc3ccc(S(=O)(=O)N(C)C)cc3)c(=O)[nH]c2=O)ccc1F
14 | 0.4 | COc1cc(CNC(=O)C#Cc2cn(Cc3ccc(C(=O)N[C@H](C)C(=O)O)cc3)c(=O)[nH]c2=O)ccc1F

Biological target: T1, Stromelysin-2
Test: Inhibition of MMP10 (unknown origin) assessed using (5-FAM/QX) FRET peptide as substrate by fluorescence assay
Details: read-out: IC50
Procedure, shortened: (§2)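 IC50 from 10 concentrations in 3-fold dilution, starting at 10 μM or 100 μM, with two to six replicates. Run only for compounds leaving under 20% residual activity at 10 μM. Fluorescence read-out of QXL520/5-FAM FRET peptide cleavage in 50 mM HEPES pH 7.5, 10 mM CaCl₂, 0.01% Brij-35 and 0.1 mg/ml BSA. Four-parameter least-squares fit; GM6001 as control.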
Target sequence in this assay (P09238 whole entry): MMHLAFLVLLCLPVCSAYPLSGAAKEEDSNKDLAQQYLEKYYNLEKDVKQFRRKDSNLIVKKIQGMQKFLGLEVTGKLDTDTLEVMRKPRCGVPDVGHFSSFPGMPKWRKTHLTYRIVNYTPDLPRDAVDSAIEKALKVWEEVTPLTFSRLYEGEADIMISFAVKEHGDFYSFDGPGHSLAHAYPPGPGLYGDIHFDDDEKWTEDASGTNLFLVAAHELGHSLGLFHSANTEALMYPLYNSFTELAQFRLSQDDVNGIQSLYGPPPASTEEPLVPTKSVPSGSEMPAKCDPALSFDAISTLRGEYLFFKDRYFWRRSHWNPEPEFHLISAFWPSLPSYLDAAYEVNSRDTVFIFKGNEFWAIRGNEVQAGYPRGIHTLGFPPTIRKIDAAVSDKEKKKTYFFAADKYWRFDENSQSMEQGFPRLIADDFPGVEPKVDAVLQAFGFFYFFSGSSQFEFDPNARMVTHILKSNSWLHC

Row | IC50 [nM] | SMILES
15 | 705 | COc1cc(CNC(=O)C#Cc2cn(Cc3ccc(C(=O)N[C@@H](CO)C(=O)O)cc3)c(=O)[nH]c2=O)ccc1F
16 | 485 | COC(=O)CNS(=O)(=O)c1ccc(Cn2cc(C#CC(=O)NCc3ccc(F)c(OC)c3)c(=O)[nH]c2=O)cc1
17 | 751 | COC(=O)[C@H](C)NC(=O)c1ccc(Cn2cc(C#CC(=O)NCc3ccc(F)c(OC)c3)c(=O)[nH]c2=O)cc1
18 | 506 | COC(=O)c1ccc(Cn2cc(C#CC(=O)NCc3ccc(F)c(OC)c3)c(=O)[nH]c2=O)cc1

Same assay, conditions: read-out: pIC50 (converted)

Row | IC50 [nM] | SMILES
19 | 501 to 832 | COc1cc(CNC(=O)C#Cc2cn(Cc3ccc(C(=O)N[C@@H](CO)C(=O)O)cc3)c(=O)[nH]c2=O)ccc1F
20 | 245 to 437 | COC(=O)CNS(=O)(=O)c1ccc(Cn2cc(C#CC(=O)NCc3ccc(F)c(OC)c3)c(=O)[nH]c2=O)cc1
21 | 490 to 1070 | COC(=O)[C@H](C)NC(=O)c1ccc(Cn2cc(C#CC(=O)NCc3ccc(F)c(OC)c3)c(=O)[nH]c2=O)cc1
22 | 457 to 562 | COC(=O)c1ccc(Cn2cc(C#CC(=O)NCc3ccc(F)c(OC)c3)c(=O)[nH]c2=O)cc1

Biological target: T2, Collagenase 3
Test: Inhibition of C-terminal tagged human recombinant MMP13 catalytic domain expressed in Escherichia coli using (5-FAM/QX) FRET peptide as substrate by fluorescence assay
Details: read-out: IC50
Procedure, shortened: as §2

Row | IC50 [nM] | SMILES
23 | 14 | COc1cc(CNC(=O)C#Cc2cn(Cc3ccc(C(=O)N[C@@H](CO)C(=O)O)cc3)c(=O)[nH]c2=O)ccc1F
24 | 32 | COC(=O)CNS(=O)(=O)c1ccc(Cn2cc(C#CC(=O)NCc3ccc(F)c(OC)c3)c(=O)[nH]c2=O)cc1
25 | 149 | COC(=O)[C@H](C)NC(=O)c1ccc(Cn2cc(C#CC(=O)NCc3ccc(F)c(OC)c3)c(=O)[nH]c2=O)cc1
26 | 128 | COC(=O)c1ccc(Cn2cc(C#CC(=O)NCc3ccc(F)c(OC)c3)c(=O)[nH]c2=O)cc1

Same assay, conditions: read-out: pIC50 (converted)

Row | IC50 [nM] | SMILES
27 | 7.76 to 15.1 | COc1cc(CNC(=O)C#Cc2cn(Cc3ccc(C(=O)N[C@@H](CO)C(=O)O)cc3)c(=O)[nH]c2=O)ccc1F
28 | 15.1 to 34.7 | COC(=O)CNS(=O)(=O)c1ccc(Cn2cc(C#CC(=O)NCc3ccc(F)c(OC)c3)c(=O)[nH]c2=O)cc1
29 | 102 to 195 | COC(=O)[C@H](C)NC(=O)c1ccc(Cn2cc(C#CC(=O)NCc3ccc(F)c(OC)c3)c(=O)[nH]c2=O)cc1
30 | 100 to 158 | COC(=O)c1ccc(Cn2cc(C#CC(=O)NCc3ccc(F)c(OC)c3)c(=O)[nH]c2=O)cc1

Reference: ChEMBL document CHEMBL4028865, “Targeted Polypharmacology: Discovery of a Highly Potent Non-Hydroxamate Dual Matrix Metalloproteinase (MMP)-10/-13 Inhibitor” (J Med Chem, 2017)
